Laboratory results from ChEMBL document CHEMBL5104191, “Identification of Novel 2,4,5-Trisubstituted Pyrimidines as Potent Dual Inhibitors of Plasmodial PfGSK3/PfPK6 with Activity against Blood Stage Parasites In Vitro” (J Med Chem, 2022).

Experiments:
[1] = Inhibition of Plasmodium falciparum PKG incubated for 30 mins […]
[2] = Inhibition of Plasmodium falciparum PK6 measured after 2 hrs by luciferin-based luminescence assay
[3] = tested on: HepG2; test: Cytotoxicity against human HepG2 cells assessed as reduction in cell viability at 2 uM measured after 48 hrs by cell titre glo luminescence assay; type: toxicity, cell-based; details: hepg2, 48 h
Method in brief: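 HepG2 cells in DMEM with 10% FBS, seeded at 4000 cells/well and incubated overnight at 37 °C, 5% CO2. Compound added in quadruplicate with constant DMSO, then 48 h incubation. Viability by CellTiter-Glo luminescence, reported as % viable cells; average of two experiments in quadruplicate.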

[4] = tested on: Plasmodium falciparum; test: Antiplasmodial activity against Plasmodium falciparum 3D7 infected in human erythrocytes assessed as reduction in parasite growth incubated for 72 hrs by SYBR green I fluorescence based assay; type: functional, organism-based; details: 3D7, 72 h
Method in brief: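 P. falciparum 3D7 synchronized by sorbitol at ring stage, set to 2% parasitemia and 2% hematocrit. Compounds dosed at 0–5 μM as 2-fold dilutions in triplicate. Controls were quinacrine 500 nM and 0.5% DMSO. Incubation 72 h at 37 °C in 3% O2/5% CO2/92% N2, then SYBR Green I lysis for 24 h in the dark. Fluorescence ex 485/em 535; normalized to controls; EC50 from dose–response fit.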

[5] = target: T1, Glycogen synthase kinase 3 (Plasmodium falciparum (isolate 3D7)) (UniProt O77344); test: Inhibition of Plasmodium falciparum GSK3 at 1 uM measured after 2 hrs by luciferin-based luminescence assay relative to control; values are per cent of control
T1 sequence (whole entry): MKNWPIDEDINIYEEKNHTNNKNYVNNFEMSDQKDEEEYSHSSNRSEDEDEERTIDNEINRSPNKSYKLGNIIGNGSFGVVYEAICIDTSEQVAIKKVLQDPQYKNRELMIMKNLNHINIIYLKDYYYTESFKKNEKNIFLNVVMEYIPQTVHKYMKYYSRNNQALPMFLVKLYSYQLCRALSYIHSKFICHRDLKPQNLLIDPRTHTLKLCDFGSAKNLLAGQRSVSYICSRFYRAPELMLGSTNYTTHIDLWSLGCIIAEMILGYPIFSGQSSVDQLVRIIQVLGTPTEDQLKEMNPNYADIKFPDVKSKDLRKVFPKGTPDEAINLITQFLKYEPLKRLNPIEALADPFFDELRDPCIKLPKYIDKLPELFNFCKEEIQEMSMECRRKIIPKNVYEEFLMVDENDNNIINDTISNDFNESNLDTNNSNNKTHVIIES

[6] = tested on: Plasmodium falciparum; test: Inhibition of Plasmodium falciparum PK6 at 1 uM measured after 2 hrs by luciferin-based luminescence assay relative to control; values are per cent of control
[7] = tested on: Plasmodium falciparum; test: Antiplasmodial activity against blood stage plasmodium falciparum assessed as inhibition of parasite growth; type: functional, organism-based
[8] = Kinetic solubility of the compound in PBS buffer at pH 7.4; type: physicochemical

## Cc1cn2c(-c3ccnc(NCC4CC4)n3)c(-c3ccc(F)c(NS(C)(=O)=O)c3)nc2cc1CN(C)C
[1]
  IC50: 2.1 nM

## O=C(NCCCN1CCOCC1)c1ccc(Nc2ncc(Cl)c(-c3ccc(Cl)s3)n2)cc1
[2]
  IC50: 8 nM
[3]
  cell viability remaining: 65%
[4]
  EC50: 1400 nM

## CN(C)CCCNC(=O)c1ccc(Nc2nccc(-c3cc4ccccc4s3)n2)cc1
[2]
  IC50: 319 nM

## COc1ccccc1Nc1nccc(-c2cc3ccccc3s2)n1
[5]
  residual activity: 100%

## Cc1cnc(Nc2ccc(C(=O)NCCCN3CCOCC3)cc2)nc1-c1ccc(Cl)s1
[2]
  IC50: 12 nM

## COc1ccc(Nc2nccc(-c3cc4ccccc4s3)n2)cc1
[6]
  residual activity: 88%
[5]
  residual activity: 97%

## O=C(NCCCN1CCOCC1)c1ccc(Nc2nccc(-c3cc4ccccc4s3)n2)cc1
[2]
  IC50: 156 nM

## c1ccc2sc(-c3ccnc(Nc4ccc(CN5CCC(N6CCCC6)CC5)cc4)n3)cc2c1
[2]
  IC50: 173 nM
[3]
  cell viability remaining: 97%
[4]
  EC50: 60 nM

## O=C(c1ccc(Nc2nccc(-c3cc4ccccc4s3)n2)cc1)N1CCC(N2CC[C@H](O)C2)CC1
[2]
  IC50: 264 nM

## Clc1ccccc1Nc1nccc(-c2cc3ccccc3s2)n1
[5]
  residual activity: 100%

## Clc1ccc(Nc2nccc(-c3cc4ccccc4s3)n2)cc1
[6]
  residual activity: 92%
[5]
  residual activity: 89%

## O=C(c1ccc(Nc2ncc(F)c(-c3cc4ccccc4s3)n2)cc1)N1CCC(N2CCCC2)CC1
[2]
  IC50: 66 nM
[3]
  cell viability remaining: 79%
[4]
  EC50: 607 nM

## O=C(c1ccc(Nc2nccc(-c3cc4ccccc4o3)n2)cc1)N1CCC(N2CCCC2)CC1
[2]
  IC50: 317 nM

## c1ccc(Nc2nccc(-c3cc4ccccc4s3)n2)cc1
[5]
  residual activity: 100%

## O=C(c1ccc(Nc2nccc(-c3cccs3)n2)cc1)N1CCC(N2CCCC2)CC1
[2]
  IC50: 236 nM

## O=C(c1ccc(Nc2nccc(-c3ccc(Cl)c(Cl)c3)n2)cc1)N1CCC(N2CCCC2)CC1
[2]
  IC50: 382 nM

## O=C(c1ccc(Nc2ncc(Br)c(-c3cc4ccccc4s3)n2)cc1)N1CCC(N2CCCC2)CC1
[2]
  IC50: 57 nM
[3]
  cell viability remaining: 47%
[4]
  EC50: 300 nM

## O=C(c1ccc(Nc2nccc(-c3nccs3)n2)cc1)N1CCC(N2CCCC2)CC1
[2]
  IC50: 182 nM

## O=C(c1ccc(Nc2nccc(-c3ccc(CO)s3)n2)cc1)N1CCC(N2CCCC2)CC1
[2]
  IC50: 563 nM

## O=C(c1ccc(Nc2ncc(Cl)c(-c3cc4ccccc4s3)n2)cc1)N1CCC(N2CCCC2)CC1
[2]
  IC50: 19 nM
[3]
  cell viability remaining: 61%
[4]
  EC50: 991 nM

## CN(C)C1CCN(C(=O)c2ccc(Nc3nccc(-c4cc5ccccc5s4)n3)cc2)CC1
[2]
  IC50: 216 nM

## O=C(c1ccc(Nc2nccc(-c3cc4ccccc4s3)n2)cc1)N1CCC(N2CC[C@@H](O)C2)CC1
[2]
  IC50: 243 nM

## O=C(c1ccc(Nc2nccc(-c3ccco3)n2)cc1)N1CCC(N2CCCC2)CC1
[2]
  IC50: 768 nM

## CS(=O)(=O)CCCNC(=O)c1ccc(Nc2nccc(-c3cc4ccccc4s3)n2)cc1
[2]
  IC50: 215 nM

## CN1CCN(CCCNC(=O)c2ccc(Nc3nccc(-c4cc5ccccc5s4)n3)cc2)CC1
[2]
  IC50: 153 nM

## O=C(c1ccc(Nc2nccc(-c3cc4ccccc4s3)n2)cc1)N1CCNCC1
[2]
  IC50: 398 nM

## O=C(c1ccc(Nc2nccc(-c3ccc4ccccc4c3)n2)cc1)N1CCC(N2CCCC2)CC1
[2]
  IC50: 359 nM
[3]
  cell viability remaining: 82%
[4]
  EC50: 541 nM

## Cc1ccc(-c2ccnc(Nc3ccc(C(=O)N4CCC(N5CCCC5)CC4)cc3)n2)s1
[2]
  IC50: 222 nM

## CCCN(C)C1CCN(C(=O)c2ccc(Nc3nccc(-c4cc5ccccc5s4)n3)cc2)CC1
[2]
  IC50: 181 nM

## COc1cnc(Nc2ccc(C(=O)N3CCC(N4CCCC4)CC3)cc2)nc1-c1cc2ccccc2s1
[2]
  IC50: 294 nM

## c1ccc(CNc2nccc(-c3cc4ccccc4s3)n2)cc1
[5]
  residual activity: 100%

## Cc1cnc(Nc2ccc(C(=O)N3CCC(N4CCCC4)CC3)cc2)nc1-c1cc2ccccc2s1
[2]
  IC50: 45 nM
[3]
  cell viability remaining: 66%
[4]
  EC50: 760 nM

## Cc1cnc(Nc2ccc(C(=O)N3CCC(N4CCCC4)CC3)cc2)nc1-c1ccc(Cl)s1
[2]
  IC50: 14 nM
[3]
  cell viability remaining: 65%
[4]
  EC50: 576 nM

## CN1CCC(NC(=O)c2ccc(Nc3nccc(-c4cc5ccccc5s4)n3)cc2)CC1
[2]
  IC50: 340 nM

## CC(C)n1cnc2c(NCc3ccccc3)nc(NCCO)nc21
[7]
  IC50: 130000 nM

## Cc1ccc(-c2nc(Nc3ccc(C(=O)N4CCC(N5CCCC5)CC4)cc3)ncc2Cl)s1
[2]
  IC50: 14 nM

## O=C(c1ccc(Nc2ncc(Cl)c(-c3ccc(Cl)s3)n2)cc1)N1CCC(N2CCCC2)CC1
[2]
  IC50: 11 nM
[3]
  cell viability remaining: 34%
[4]
  EC50: 552 nM

## N#Cc1cnc(Nc2ccc(C(=O)N3CCC(N4CCCC4)CC3)cc2)nc1-c1cc2ccccc2s1
[2]
  IC50: 77 nM
[3]
  cell viability remaining: 84%
[4]
  EC50: 322 nM

## O=C(NC1CC1)c1ccc(Nc2nccc(-c3cc4ccccc4s3)n2)cc1
[2]
  IC50: 407 nM

## O=C(O)c1ccc(Nc2nccc(-c3cc4ccccc4s3)n2)cc1
[5]
  residual activity: 33%

## Clc1cccc(Nc2nccc(-c3cc4ccccc4s3)n2)c1
[5]
  residual activity: 89%

## O=C(c1ccc(Nc2ncc(C3CC3)c(-c3cc4ccccc4s3)n2)cc1)N1CCC(N2CCCC2)CC1
[2]
  IC50: 114 nM
[3]
  cell viability remaining: 55%
[4]
  EC50: 646 nM

## Cc1ccc(-c2nc(Nc3ccc(C(=O)NCCCN4CCOCC4)cc3)ncc2Cl)s1
[2]
  IC50: 16 nM
[3]
  cell viability remaining: 54%
[4]
  EC50: 2600 nM

## O=C(c1ccc(Nc2nccc(-c3ccccc3)n2)cc1)N1CCC(N2CCCC2)CC1
[2]
  IC50: 329 nM

## O=C(c1ccc(Nc2nccc(-c3ccc(COCC(F)(F)F)s3)n2)cc1)N1CCC(N2CCCC2)CC1
[2]
  IC50: 292 nM
[3]
  cell viability remaining: 87%
[4]
  EC50: 810 nM

## O=C(c1ccc(Nc2nccc(-c3cc4ccccc4s3)n2)cc1)N1CCC(N2CCCCC2)CC1
[2]
  IC50: 115 nM

## COC(=O)c1ccc(Nc2nccc(-c3cc4ccccc4s3)n2)cc1
[6]
  residual activity: 78%
[5]
  residual activity: 71%

## Cc1ccc(-c2nc(Nc3ccc(C(=O)N4CCC(N5CCCC5)CC4)cc3)ncc2C)s1
[2]
  IC50: 28 nM

## CN1CCN(C(=O)c2ccc(Nc3nccc(-c4cc5ccccc5s4)n3)cc2)CC1
[2]
  IC50: 339 nM

## O=C(c1ccc(Nc2nccc(-c3ccc(Cl)s3)n2)cc1)N1CCC(N2CCCC2)CC1
[2]
  IC50: 130 nM

## O=C(c1ccc(Nc2nccc(-c3cc4ccccc4s3)n2)cc1)N1CCC(N2CCCC2)CC1
[2]
  IC50: 460 nM
[3]
  cell viability remaining: 103%
[4]
  EC50: 280 nM
[8]
  Kinetic_solubility: 19.4 µg/mL

## O=C(c1ccc(Nc2nccc(-c3ccc(-c4ccccc4)s3)n2)cc1)N1CCC(N2CCCC2)CC1
[2]
  IC50: 415 nM

## COc1cccc(Nc2nccc(-c3cc4ccccc4s3)n2)c1
[5]
  residual activity: 97%

## Cn1cc(-c2ccnc(Nc3ccc(C(=O)N4CCC(N5CCCC5)CC4)cc3)n2)cn1
[2]
  IC50: 645 nM
